Activity calls are given as the source filed them. The calls are words filed in the database; no cut-off is given here.
Experiments:
SH-SY5Y [1] = assay: Neuroprotective activity against MPP+-induced neuronal cell death in human SH-SY5Y cells assessed as cell viability at 3 uM pretreated for 2 hrs before MPP+ administration measured after 4 hrs by MTT assay; type: functional
In short: (§1)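 SH-SY5Y cells grown at 37 °C in DMEM with 10% heat-inactivated FBS and penicillin/streptomycin, detached with 1 mM EGTA in PBS for 15 min, seeded at 1 × 10^4 cells/well and incubated 24 h. Cells were pretreated 2 h with compound at 3, 10 or 30 μM, then exposed to MPP+ medium. MTT was added to 0.5 mg/mL final, incubated 4 h, and formazan read at 550 nm. Guanosine served as positive control. Triplicates, mean ± SEM, ANOVA with Student–Newman–Keuls test.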

SH-SY5Y [2] = assay: Neuroprotective activity against MPP+-induced neuronal cell death in human SH-SY5Y cells assessed as cell viability at 10 uM pretreated for 2 hrs before MPP+ administration measured after 4 hrs by MTT assay; type: functional; in short: as §1
SH-SY5Y [3] = assay: Neuroprotective activity against MPP+-induced neuronal cell death in human SH-SY5Y cells assessed as cell viability at 30 uM pretreated for 2 hrs before MPP+ administration measured after 4 hrs by MTT assay; type: functional; in short: as §1
SH-SY5Y [4] = assay: Cytotoxicity in human SH-SY5Y cells at 3 to 30 uM by MTT assay; type: cell-based
In short: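 SH-SY5Y human dopaminergic neuroblastoma cells grown at 37 °C, 5% CO2, in DMEM with 10% inactivated FBS and penicillin/streptomycin. Cells detached with 1 mM EGTA in PBS for 15 min, seeded at 1 × 10^4 cells/well, and incubated 24 h. Compounds given at 3, 10 and 30 μM. MTT added to 0.5 mg/mL final for 4 h at 37 °C; formazan read at 550 nm. Run in triplicate.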

Compound	Activity (SH-SY5Y [1])	Activity (SH-SY5Y [2])	Activity (SH-SY5Y [3])	Activity (SH-SY5Y [4])
C/C=C(\C)C(=O)[C@@H]1CC[C@]2(CO2)[C@]2(COC(C)=O)[C@@H](OC(C)=O)C[C@@H](C)[C@](C)(C[C@H](OC(=O)[C@@H](C)CC)C3=CC(=O)OC3)[C@@H]12	inactive	inactive	inactive	
C/C=C(\C)C(=O)OC[C@@]12[C@H](CCC[C@]1(O)CO)[C@@](C)(CCC1=CC(=O)OC1)[C@H](C)C[C@@H]2O	inactive	inactive	inactive	
Nc1nc2c(ncn2[C@@H]2O[C@H](CO)[C@@H](O)[C@H]2O)c(=O)[nH]1 [GUANOSINE]	70%	79.7%	90.1%	
C/C=C(\C)C(=O)O[C@@H]1CC[C@](O)(CCl)[C@]2(COC(C)=O)[C@@H](OC(C)=O)C[C@@H](C)[C@](C)(C[C@H](O)C3=CC(=O)OC3)[C@@H]12 [AJUGAMARIN A1 CHLOROHYDRIN]	67.1%	69.2%	73.8%	
C/C=C(\C)C(=O)O[C@@H](C[C@@]1(C)[C@H](C)C[C@H](OC(C)=O)[C@]2(COC(C)=O)[C@@H]1[C@H](OC(C)=O)CC[C@]21CO1)C1=CC(=O)OC1 [AJUGANIPPONIN A]	65.4%	69.2%	76.6%	Non-toxic
CC[C@H](C)C(=O)O[C@@H](C[C@@]1(C)[C@H](C)C[C@H](OC(C)=O)[C@]2(COC(C)=O)[C@@H]1[C@H](OC(=O)[C@@H](C)CC)CC[C@]2(O)CCl)C1=CC(=O)OC1	inactive	inactive	inactive	
CC(=O)OC[C@@]12[C@@H](OC(C)=O)C[C@@H](C)[C@](C)(C[C@H](OC(C)=O)C3=CC(=O)OC3)[C@H]1[C@H](OC(C)=O)CC[C@]21CO1	inactive	inactive	inactive	
CC[C@H](C)C(=O)O[C@@H]1CC[C@]2(CO2)[C@]2(COC(C)=O)[C@@H](OC(C)=O)C[C@@H](C)[C@](C)(C[C@H](O)C3=CC(=O)OC3)[C@@H]12	inactive	inactive	inactive	
C/C=C(\C)C(=O)O[C@@H](C[C@@]1(C)[C@H](C)C[C@H](OC(C)=O)[C@]2(COC(C)=O)[C@@H]1[C@H](OC(=O)[C@@H](C)CC)CC[C@]21CO1)C1=CC(=O)OC1 [AJUGAMARIN H1]	67.3%	70.4%	87.5%	
C/C=C(\C)C(=O)O[C@@H]1CC[C@]2(CO2)[C@]2(COC(C)=O)[C@@H](OC(C)=O)C[C@@H](C)[C@](C)(C[C@H](OC(C)=O)C3=CC(=O)OC3)[C@@H]12	inactive	inactive	inactive	
C/C=C(\C)C(=O)O[C@@H](C[C@@]1(C)[C@H](C)C[C@H](OC(C)=O)[C@]2(COC(C)=O)[C@@H]1CCC[C@]21CO1)C1=CC(=O)OC1	inactive	inactive	inactive	
CC(=O)OC[C@@]12[C@@H](OC(C)=O)C[C@@H](C)[C@](C)(C[C@H](O)C3=CC(=O)OC3)[C@H]1CCC[C@]21CO1	inactive	inactive	inactive	
CC(=O)OC[C@]12[C@@H](OC(C)=O)C[C@@H](C)[C@]3(C)C[C@H](C4=CC(=O)OC4)O[C@H](CC[C@]1(O)CO)[C@H]32 [AJUGACILIATIN G]	69.1%	73.6%	81.5%	
CC[C@H](C)C(=O)O[C@@H](C[C@@]1(C)[C@H](C)C[C@H](OC(C)=O)[C@]2(COC(C)=O)[C@@H]1[C@H](OC(=O)[C@@H](C)CC)CC[C@]21CO1)C1=CC(=O)OC1 [AJUGATAKASIN B]	70.2%	76.5%	84.3%	
C/C=C(\C)C(=O)OC[C@@]12[C@H](CCC[C@]1(O)COC(C)=O)[C@@](C)(CCC1=CC(=O)OC1)[C@H](C)C[C@@H]2O	inactive	inactive	inactive	
C/C=C(\C)C(=O)OC[C@@]1(O)CCC[C@@H]2[C@@](C)(CCC3=CC(=O)OC3)[C@H](C)C[C@H](O)[C@]21CO	inactive	inactive	inactive	
C/C=C(\C)C(=O)O[C@@H](C[C@@]1(C)[C@H](C)C[C@H](OC(C)=O)[C@]2(COC(C)=O)[C@@H]1[C@H](OC(=O)/C(C)=C/C)CC[C@]2(O)CCl)C1=CC(=O)OC1	inactive	inactive	inactive	
CC(=O)OC[C@@]12[C@@H](OC(C)=O)C[C@@H](C)[C@](C)(C[C@H](O)C3=CC(=O)OC3)[C@H]1[C@H](OC(C)=O)CC[C@]21CO1	inactive	inactive	inactive	
CC(=O)OC[C@]12[C@@H](OC(C)=O)C[C@@H](C)[C@]3(C)C[C@H](C4=CC(=O)OC4)O[C@H](CC[C@]1(O)CCl)[C@H]32	inactive	inactive	inactive	
C/C=C(\C)C(=O)OC[C@@]12[C@@H](OC(C)=O)C[C@@H](C)[C@](C)(CCC3=CC(=O)OC3)[C@H]1CCC[C@]2(O)CCl	inactive	inactive	inactive	
CC[C@H](C)C(=O)O[C@@H]1CC[C@](O)(CCl)[C@]2(COC(C)=O)[C@@H](OC(C)=O)C[C@@H](C)[C@](C)(C[C@H](OC(C)=O)C3=CC(=O)OC3)[C@@H]12	inactive	inactive	inactive	
C/C=C(\C)C(=O)O[C@@H]1CC[C@]2(CO2)[C@]2(COC(C)=O)[C@@H](OC(C)=O)C[C@@H](C)[C@](C)(C[C@H](O)C3=CC(=O)OC3)[C@@H]12 [AJUGAMARIN A1]	65.3%	73.4%	81.9%	
C/C=C(\C)C(=O)O[C@@H]1CC[C@](O)(CCl)[C@]2(COC(C)=O)[C@@H](OC(C)=O)C[C@@H](C)[C@](C)(C[C@H](OC(=O)[C@@H](C)CC)C3=CC(=O)OC3)[C@@H]12	inactive	inactive	inactive	
CC[C@H](C)C(=O)O[C@@H](C[C@@]1(C)[C@H](C)C[C@H](OC(C)=O)[C@]2(COC(C)=O)[C@@H]1[C@H](OC(C)=O)CC[C@]2(O)CCl)C1=CC(=O)OC1 [AJUGACILIATIN B]	67.4%	80.4%	88.2%	
C/C=C(\C)C(=O)O[C@@H]1CC[C@](O)(CCl)[C@]2(COC(C)=O)[C@@H](OC(C)=O)C[C@@H](C)[C@](C)(C[C@H](OC(C)=O)C3=CC(=O)OC3)[C@@H]12 [AJUGAMARIN A2 CHLOROHYDRIN]	71%	79.7%	83.7%	
CC(=O)OC[C@]12[C@@H](OC(C)=O)C[C@@H](C)[C@]3(C)C[C@H](C4=CC(=O)OC4)O[C@H](CC[C@]14CO4)[C@H]32 [AJUGACILIATIN H]	65.2%	74.2%	78.2%	
C/C=C(\C)C(=O)O[C@@H](C[C@@]1(C)[C@H](C)C[C@H](OC(C)=O)[C@]2(COC(C)=O)[C@@H]1[C@H](OC(=O)/C(C)=C/C)CC[C@]21CO1)C1=CC(=O)OC1 [AJUGATAKASIN A]	66.3%	71.5%	78.2%	
C/C=C(\C)C(=O)OC[C@@]12[C@@H](OC(C)=O)C[C@@H](C)[C@](C)(CCC3=CC(=O)OC3)[C@H]1CCC[C@]21CO1	inactive	inactive	inactive	

— ChEMBL document CHEMBL1811884, “Bioactive neo-clerodane diterpenoids from the whole plants of Ajuga ciliata Bunge” (J Nat Prod, 2011)
